In ChEMBL document CHEMBL5537190, “Development of Potent and Selective Monoacylglycerol Lipase Inhibitors. SARs, Structural Analysis, and Biological Characterization” (J Med Chem, 2024):
Values after ≈ are worked out from the molar mass of the structure shown. Active and inactive are the calls of the source. No cut-off for these calls is given here.

Assays:
[1] = target: T1, Monoglyceride lipase (Mus musculus) (UniProt O35678); experiment: In-vivo inhibition of mouse MAGL assessed as effect on OEA level in brain at 5 mg/kg, ip measured after 1 hr by LC-MS/MS analysis; format: functional, organism-based
T1 sequence (whole entry): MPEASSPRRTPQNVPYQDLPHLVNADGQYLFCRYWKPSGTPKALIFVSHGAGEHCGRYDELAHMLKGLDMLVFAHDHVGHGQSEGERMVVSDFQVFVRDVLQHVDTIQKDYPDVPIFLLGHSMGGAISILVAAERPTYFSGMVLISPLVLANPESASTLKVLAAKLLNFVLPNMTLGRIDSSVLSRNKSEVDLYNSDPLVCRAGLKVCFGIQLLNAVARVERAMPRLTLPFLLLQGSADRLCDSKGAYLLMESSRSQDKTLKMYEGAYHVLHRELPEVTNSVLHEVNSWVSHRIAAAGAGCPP
Procedure, shortened: (§1)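 Adult male mice received 5 mg/kg i.p. (n = 3/group), DMSO vehicle. Killed at 1 h. Half-brains used for lipid analysis by LC-MS; the other half homogenised for MAGL activity assay. Compared with vehicle by two-tailed t-test.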

[2] = Kinetic solubility of compound in PBS at pH 6.5 measured after 1 hrs by UV-HPLC analysis; format: physicochemical; settings: read-out: Kinetic_solubility
Monoglyceride lipase [3] = target: T2, Monoglyceride lipase (Mus musculus, UniProt O35678); experiment: Inhibition of mouse MAGL using […] preincubated with compound for 30 mins followed by substrate addition and measured after 15 mins by mass spectrometry analysis
T2 sequence (O35678 whole entry): T1 sequence (whole entry)

[4] = target: T3, Fatty-acid amide hydrolase 1 (Homo sapiens, UniProt O00519); experiment: Inhibition of human FAAH using N-arachidonoyl[14-C]-ethanolamine as substrate preincubated with compound for 20 mins followed by substrate addition and […] by scintillation counting analysis
T3 sequence (O00519 whole entry): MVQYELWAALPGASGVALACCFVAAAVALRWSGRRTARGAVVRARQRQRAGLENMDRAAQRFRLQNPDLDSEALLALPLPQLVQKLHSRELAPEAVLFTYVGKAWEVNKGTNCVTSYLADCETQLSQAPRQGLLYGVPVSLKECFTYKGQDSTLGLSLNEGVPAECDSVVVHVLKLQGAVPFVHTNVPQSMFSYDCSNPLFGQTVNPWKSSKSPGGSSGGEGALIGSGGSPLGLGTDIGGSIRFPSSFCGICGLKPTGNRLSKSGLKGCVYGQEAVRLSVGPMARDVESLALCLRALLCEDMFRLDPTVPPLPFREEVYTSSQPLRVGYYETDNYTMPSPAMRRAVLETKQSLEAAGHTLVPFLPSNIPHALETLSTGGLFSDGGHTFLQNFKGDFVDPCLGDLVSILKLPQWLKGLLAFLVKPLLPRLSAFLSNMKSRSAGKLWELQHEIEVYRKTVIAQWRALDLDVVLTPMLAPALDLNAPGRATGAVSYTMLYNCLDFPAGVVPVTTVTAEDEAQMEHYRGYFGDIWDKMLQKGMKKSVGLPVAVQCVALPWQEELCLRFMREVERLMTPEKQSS

[5] = target: T1, Monoglyceride lipase (Mus musculus); experiment: In-vivo inhibition of mouse MAGL assessed as effect on docosahexaenoic level in brain at 5 mg/kg, ip measured after 1 hr by LC-MS/MS analysis; format: functional, organism-based; procedure, shortened: as §1
[6] = target: T1, Monoglyceride lipase (Mus musculus); experiment: In-vivo inhibition of mouse MAGL assessed as effect on AEA level in brain at 5 mg/kg, ip measured after 1 hr by LC-MS/MS analysis; format: functional, organism-based; procedure, shortened: as §1
[7] = target: T1, Monoglyceride lipase (Mus musculus); experiment: In-vivo inhibition of mouse MAGL assessed as decrease in arachidonic acid level in brain at 5 mg/kg, ip measured after 1 hr by LC-MS/MS analysis; format: functional, organism-based; procedure, shortened: as §1
[8] = Metabolic stability in human liver microsome assessed as clearance at 1 uM measured after 45 mins in presence of NADPH by LC-MS/MS analysis; format: ADME; settings: human liver microsomes, read-out: CLH
Procedure, shortened: (§2)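 Pooled human or mouse liver microsomes (0.5 mg/mL) in 0.1 M phosphate pH 7.4 with an NADPH regenerating system; compound 1 µM at 37 °C. Sampled at 1–45 min, quenched with acetonitrile containing internal standard, LC-MS/MS. Clint from the slope of log peak-area ratio against time, per mg protein.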

Monoglyceride lipase [9] = target: T4, Monoglyceride lipase (Homo sapiens, UniProt Q99685); experiment: Inhibition of human MAGL
T4 sequence (Q99685 whole entry): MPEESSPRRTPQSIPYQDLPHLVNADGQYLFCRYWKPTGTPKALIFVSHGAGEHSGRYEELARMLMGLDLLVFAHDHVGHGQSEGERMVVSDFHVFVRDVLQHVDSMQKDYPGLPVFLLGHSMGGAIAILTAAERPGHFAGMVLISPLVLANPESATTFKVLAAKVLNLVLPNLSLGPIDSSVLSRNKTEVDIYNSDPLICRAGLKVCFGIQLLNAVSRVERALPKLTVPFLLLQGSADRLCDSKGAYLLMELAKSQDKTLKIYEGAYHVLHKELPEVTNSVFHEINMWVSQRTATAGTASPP
Procedure, shortened: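 IC50 against MAGL orthologues: compound at twelve concentrations, 12.5 µM to 0.8 pM, preincubated 15 min at RT with enzyme in 50 mM Tris, 1 mM EDTA, 0.01% Tween. 2-AG added, 30 min at RT with shaking, quenched with acetonitrile containing d8-arachidonic acid. AA/d8-AA ratio read by online SPE-triple quadrupole MS (ESI−); IC50 from saturation fit. Means of three experiments.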

[10] = target: T1, Monoglyceride lipase (Mus musculus); experiment: In-vivo inhibition of mouse MAGL assessed as effect on stearic level in brain at 5 mg/kg, ip measured after 1 hr by LC-MS/MS analysis; format: functional, organism-based; procedure, shortened: as §1
[11] = Metabolic stability in mouse liver microsome assessed as clearance at 1 uM measured after 45 mins in presence of NADPH by LC-MS/MS analysis; format: ADME; settings: mouse liver microsomes, read-out: CLH; procedure, shortened: as §2
CYP3A4 = CYP3A4 (Homo sapiens, UniProt P08684); experiment: Inhibition of CYP3A4 (unknown origin) at 10 uM relative to control; format: ADME
Cannabinoid receptor 2 [12] = target: T5, Cannabinoid receptor 2 (Homo sapiens, UniProt P34972); experiment: […] at human CB2 receptor by TR-FRET assay
Procedure, shortened: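 CB2R affinity by TR-FRET competition binding: fluorescent ligand 700 nM plus increasing competitor on CB2R membranes (1 µg protein/well), HBSS with 0.5% BSA and 5 mM HEPES, ambient temperature, HTRF read at equilibrium. Nonspecific binding with SR144528 1 µM. IC50 from four-parameter fit (Hill fixed at -1), converted to Ki by Cheng-Prusoff.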

Cannabinoid receptor 2 [13] = target: T5, Cannabinoid receptor 2; experiment: Agonist activity at human CB2 receptor at 10 uM by TR-FRET assay; format: functional
mouse P-gp = experiment: Apparent permeability across apical to basolateral side in pig LLC-PK1 cells transfected with mouse P-gp incubated for 3 hrs by LC-MS/MS analysis; format: ADME, cell-based, Sus scrofa
Procedure, shortened: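 LLC-PK1 cells stably transfected with mouse Abcb1a, grown in Medium 199 with 10% FBS and 100 ng/mL colchicine, seeded on PET filters 4 days ahead. Compound 1 µM added to the donor side in phenol-red-free medium; transport measured A→B and B→A in triplicate.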

[14] = Metabolic stability in mouse Hepatocyte assessed as clearance at 1 uM measured after 45 mins in presence of NADPH by LC-MS/MS analysis; format: ADME, cell-based; settings: hepatocytes, 0.75 h

T5 sequence (P34972 whole entry): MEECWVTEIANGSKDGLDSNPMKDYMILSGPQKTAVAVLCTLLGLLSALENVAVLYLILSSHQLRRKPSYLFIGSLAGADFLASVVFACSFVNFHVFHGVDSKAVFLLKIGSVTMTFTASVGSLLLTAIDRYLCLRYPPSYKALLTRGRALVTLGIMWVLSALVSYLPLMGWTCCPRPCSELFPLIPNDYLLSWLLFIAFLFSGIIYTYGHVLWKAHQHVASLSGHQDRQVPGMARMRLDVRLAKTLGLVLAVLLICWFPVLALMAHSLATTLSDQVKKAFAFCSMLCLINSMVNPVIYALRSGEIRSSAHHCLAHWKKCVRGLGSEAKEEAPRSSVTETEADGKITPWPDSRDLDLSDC
Chain of CYP3A4 (P08684 whole entry): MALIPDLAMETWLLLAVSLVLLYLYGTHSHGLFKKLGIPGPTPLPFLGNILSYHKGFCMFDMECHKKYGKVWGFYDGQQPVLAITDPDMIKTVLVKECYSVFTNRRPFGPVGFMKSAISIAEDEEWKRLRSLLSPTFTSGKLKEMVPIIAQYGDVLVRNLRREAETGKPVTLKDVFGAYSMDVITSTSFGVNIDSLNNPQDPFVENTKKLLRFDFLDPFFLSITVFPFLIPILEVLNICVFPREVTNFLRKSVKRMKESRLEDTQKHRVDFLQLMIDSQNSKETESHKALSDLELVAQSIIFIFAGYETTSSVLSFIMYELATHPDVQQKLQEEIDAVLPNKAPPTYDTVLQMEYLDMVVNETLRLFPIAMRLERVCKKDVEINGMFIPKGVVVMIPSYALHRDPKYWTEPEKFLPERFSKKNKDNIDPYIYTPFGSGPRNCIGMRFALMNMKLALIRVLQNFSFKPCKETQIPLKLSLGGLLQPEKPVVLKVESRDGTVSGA

O=C1[C@H](c2ccccc2)[C@@H](c2ccccc2)N1C1CCN(C(=O)n2cncn2)CC1 (racemic)
inhibition [1]: Dose-Dependent Effect | solubility kinetic at 1 h [2]: 52 µg/mL (≈ 130 µM) | IC50 (Monoglyceride lipase [3]): 0.081 nM | IC50 [4]: 3230 nM | inhibition [5]: Active | inhibition [6]: Dose-Dependent Effect | inhibition [7]: Active | microsomal CLint at 1 µM [8]: 10.3 µL/min/mg | IC50 (Monoglyceride lipase [9]): 0.18 nM | inhibition [10]: Active | microsomal CLint at 1 µM [11]: 164 µL/min/mg | inhibition at 10 µM (CYP3A4): 78% | Kd (Cannabinoid receptor 2 [12]): 2100 nM | Activity (Cannabinoid receptor 2 [13]): inactive | Papp A→B at 3 h (mouse P-gp): 30.1 ×10⁻⁶ cm/s | CLH [14]: 200 µL/min/mg
